These results are taken from ChEMBL document CHEMBL1125815, “2-Phenyl-3H-imidazo[4,5-b]pyridine-3-acetamides as non-benzodiazepine anticonvulsants and anxiolytics” (J Med Chem, 1991).

Bounds are passed on as bounds.

Assay [1] has as its system Mus musculus. Nature of the assay: Anticonvulsant activity against picrotoxin-induced clonic seizures in mice at 3.2 mg/kg sc. Type of assay: functional. As to conditions: route subcutaneous.
Assay [2] relates to Mus musculus. Nature of the assay: Compound was tested for anticonvulsant activity against bicuculline-induced clonic seizures in mice at 2.7 mg/kg sc. To be noted: route subcutaneous. Type of assay: functional.
Assay [3] deals with Mus musculus. Nature of the assay: Compound was tested for anticonvulsant activity against pentylenetetrazole-induced clonic seizures in mice at 80 mg/kg sc. To be noted: route subcutaneous. Type of assay: functional. A digest of the protocol: (§1)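 Female adult ICR mice, groups of eight, given test compound ip (100 mg/kg screen) in 0.5% aqueous methylcellulose or vehicle. Challenged 30 min later with pentyletetrazole 80 mg/kg sc and scored for clonic seizures.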

The target of assay [4] is GABA-A receptor; anion channel. Nature of the assay: Displacement of [3H]flunitrazepam from GABA-A benzodiazepine receptor of rat cerebral cortex membrane. Type of assay: tissue-based. A digest of the protocol: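 Rat cerebral cortex P2+P3 membranes (fresh tissue, two freeze-thaw-wash cycles to remove endogenous GABA), 0.4 mg protein. Incubated with 1 nM [3H]flunitrazepam and six concentrations (1 × 10^-5 – 1 × 10^-10 M) for 30 min at 4 °C. Filtered on GF/b filters and counted. […] IC50 from log-logit regression, mean of replicates.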

The species entered for assay [5] is Mus musculus. Nature of the assay: Anticonvulsant activity against pentylenetetrazole-induced clonic seizures in mice. Type of assay: functional. The procedure, abridged: as §1
Assay [6] deals with Mus musculus. Nature of the assay: Compound was tested for anticonvulsant activity against pentylenetetrazole-induced clonic seizures in mice on intraperitoneal administration. Type of assay: functional. To be noted: ip. A digest of the protocol: as §1
Assay [7] concerns the target GABA-A receptor; anion channel. Nature of the assay: Displacement of [3H]-diazepam from GABA-A benzodiazepine receptor of rat cerebral cortex membrane. Type of assay: tissue-based. A digest of the protocol:
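Membranes skipped the freeze-thaw-wash cycles, so endogenous GABA was retained. Six concentrations (1 × 10^-5 – 1 × 10^-10 M), 30 min at 4 °C, glass-fiber filtration and scintillation counting. IC50 from log-logit regression.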

On to `O=C1NC(=O)C(c2ccccc2)(c2ccccc2)N1` [PHENYTOIN], for which the ED50 in the assay on Mus musculus [1] is above 100 mg/kg; with Mus musculus [2] it was above 100 mg/kg; with Mus musculus [3], above 300 mg/kg.
In the case of `CN(C)C(=O)Cn1c(-c2ccc([N+](=O)[O-])cc2)nc2cccnc21`, in assay [4], the 50% inhibitory concentration (IC50) was above 10 µM. The ED50 in the assay filed under Mus musculus [5] (Mus musculus, read-out: ED50) was 47 mg/kg.
For `CN(C)C(=O)Cn1c(-c2ccco2)nc2cccnc21`, the IC50 in assay [4] is above 10 µM. For the same molecule, in the assay filed under Mus musculus [5] (Mus musculus, read-out: ED50), the ED50 was above 100 mg/kg.
The matching figures for `CN(C)CCN(C)C(=O)Cn1c(-c2ccc(Cl)cc2)nc2cccnc21`: above 10 µM and 100 mg/kg.
Take `NC(=O)Cn1c(-c2ccc(Br)cc2)nc2cccnc21`: the IC50 in assay [4] was above 10 µM. Moreover, the 50% effective dose (ED50) in the assay filed under Mus musculus [5] (Mus musculus, read-out: ED50) is 17.8 mg/kg.
The matching figures for `CN(C)C(=O)CCn1c(-c2ccc(Cl)cc2)nc2cccnc21`: 9.3 µM and 29.4 mg/kg.
The matching figures for `COc1ccc(-c2nc3cccnc3n2CC(=O)N(C)C)cc1`: 8.5 µM and 39.5 mg/kg.
For `CN(C)C(=O)Cn1c(-c2ccc(Cl)cc2)nc2c(Cl)ccnc21`, the IC50 in assay [4] was above 10 µM.
`CN(C)C(=O)Cn1c(-c2ccc(Br)o2)nc2cccnc21`: in assay [4], the IC50 was 0.2 µM. In the assay filed under Mus musculus [5] (Mus musculus, read-out: ED50), the ED50 came to 100 mg/kg.
For `O=C(O)CCCNC(=O)Cn1c(-c2ccc(Cl)cc2)nc2cccnc21`, the IC50 in assay [4] was above 10 µM.
On the same count and under the same terms, then `CC(C)N(C(=O)Cn1c(-c2ccc(Cl)cc2)nc2cccnc21)C(C)C`, with above 10 µM.
Same read-out and setting: then `O=C(Cn1c(-c2ccc(Cl)cc2)nc2cccnc21)Nc1ccccc1`, with above 10 µM; and `NC(=O)Cn1c(-c2ccc(F)cc2)nc2cccnc21`, with above 10 µM.
As to `O=C(Cn1c(-c2ccc(Cl)cc2)nc2cccnc21)N1CCCCC1`, in assay [4], the IC50 amounted to 2.7 µM. Also, the ED50 in the assay listed under Mus musculus [5] (Mus musculus, read-out: ED50) stood at 56.2 mg/kg.
In assay [4], `CN(C)C(=O)Cn1c(-c2ccc(Cl)cc2)nc2cccnc21` gave an IC50 of 3.6 µM. The 50% effect level in the assay on Mus musculus [6] (ED50) was put at a dose of 4.1 mg/kg.
`CCOC(=O)CNC(=O)Cn1c(-c2ccc(Cl)cc2)nc2cccnc21` showed a half-maximal inhibitory concentration (IC50) in assay [7] of 9.1 µM.
In turn, `NC(=O)Cn1c(-c2ccc(Cl)cc2)nc2ccc[n+]([O-])c21` displayed a half-maximal inhibitory concentration (IC50) in assay [4] above 10 µM. The 50% effective dose (ED50) in the assay listed under Mus musculus [5] (Mus musculus, read-out: ED50) amounted to 52.1 mg/kg.
The matching figures for `Cc1ccc(-c2nc3cccnc3n2CC(N)=O)cc1`: 4.5 µM and 50.5 mg/kg.
On to `O=C(Cn1c(-c2ccc(Cl)cc2)nc2cccnc21)Nc1cccnc1`, for which the ED50 in the assay filed under Mus musculus [5] (Mus musculus, read-out: ED50) came to 100 mg/kg. The molecule further registered a half-maximal inhibitory concentration (IC50) in assay [7] of 0.23 µM.
`C[C@@H](C(=O)N(C)C)n1c(-c2ccc(Cl)cc2)nc2cccnc21` returned an IC50 in assay [4] above 10 µM. In the assay listed under Mus musculus [5] (Mus musculus, read-out: ED50), the ED50 came to 31.6 mg/kg.
For `CN(C)C(=O)Cn1c(-c2ccc(Cl)cc2)nc2cnccc21`, in assay [4], the concentration for half-maximal inhibition (IC50) is above 10 µM.
In turn, `NC(=O)Cn1c(-c2ccccc2)nc2cccnc21` returned a half-inhibitory concentration (IC50) in assay [7] above 10 µM.
Turning to `CCCNC(=O)Cn1c(-c2ccc(Cl)cc2)nc2cccnc21`, in the assay listed under Mus musculus [5] (Mus musculus, read-out: ED50), the 50% effective dose (ED50) is 37.5 mg/kg. Besides, in assay [7], the IC50 amounted to 1.26 µM.
For the molecule `CN(C)C(=O)Cn1c(-c2ccccn2)nc2cccnc21`, in assay [7], the IC50 amounted to 2.6 µM. This lies in the single-digit micromolar range.
`NC(=O)Cn1c(-c2ccc(Cl)cc2)nc2ncccc21` showed an IC50 in assay [4] above 10 µM.
Regarding `O=C(Cn1c(-c2ccc(Cl)cc2)nc2cccnc21)Nc1ccccn1`, in assay [4], the IC50 was 0.31 µM. Moreover, the median effective dose (ED50) in the assay filed under Mus musculus [5] (Mus musculus, read-out: ED50) turned out to be 100 mg/kg.
In turn, `O=C(O)CNC(=O)Cn1c(-c2ccc(Cl)cc2)nc2cccnc21` yielded an IC50 in assay [7] of 7.1 µM.
Take `CNC1=Nc2ccc(Cl)cc2C(c2ccccc2)=[N+]([O-])C1` [CHLORDIAZEPOXIDE]: the IC50 in assay [4] was found to be 0.71 µM. Further, the 50% effective dose (ED50) in the assay listed under Mus musculus [5] (Mus musculus, read-out: ED50) is 1.9 mg/kg.
On to `O=C(Cn1c(-c2ccc(Cl)cc2)nc2cccnc21)Nc1ccncc1`, for which the IC50 in assay [4] turned out to be 0.47 µM.
As to `CN(C)C(=O)Cn1c(-c2ccc(Br)cc2)nc2cccnc21`, the ED50 in the assay filed under Mus musculus [5] (Mus musculus, read-out: ED50) amounted to 7 mg/kg. The molecule further yielded an IC50 in assay [7] of 3 µM.
As for `CN(C)C(=O)Cn1c(-c2cccc(Cl)c2)nc2cccnc21`, the 50% effective dose (ED50) in the assay listed under Mus musculus [5] is below 100 mg/kg; in the assay filed under Mus musculus [5] (Mus musculus, read-out: ED50) it was above 56.2 mg/kg. Further, the IC50 in assay [7] came to 2.4 µM.
Molecule `NC(=O)Cn1c(-c2ccc(C(F)(F)F)cc2)nc2cccnc21` yielded a half-inhibitory concentration (IC50) in assay [4] above 10 µM. In addition, the ED50 in the assay listed under Mus musculus [5] (Mus musculus, read-out: ED50) was determined as 11.7 mg/kg.
The matching figures for `CN(C)CCCNC(=O)Cn1c(-c2ccc(Cl)cc2)nc2cccnc21`: above 10 µM and 64 mg/kg.
`CN(C)C(=O)Cn1c(-c2ccoc2)nc2cccnc21` yielded a half-inhibitory concentration (IC50) in assay [4] above 10 µM.

In general, ED50 refers to the midpoint of the dose-response relation. Usually IC50 stands for the concentration needed to halve the response being measured. Low values mean greater potency in that assay, high ones weaker potency in that assay.
